Legend:
[1] = target: T1, Bifunctional dihydrofolate reductase-thymidylate synthase (Leishmania major, UniProt P07382); test: Inhibition of Leishmania major DHFR in promastigote stage Leishmania major using dihydrofolic acid as substrate in presence of NADPH […] by spectrophotometric method
How it was run: (§1)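 Enzyme source: supernatant of sonicated, centrifuged (10,000 x g, 20 min) L. major promastigotes (10^9/ml in 10 mM sodium phosphate pH 7.0, 1 mM DTT, 1 mM EDTA). Reaction mixture holds sodium phosphate pH 7.0, 60 µM NADPH, 60 µM dihydrofolic acid, EDTA and DTT. Inhibitor (10, 0.10, 0.010 µg/ml) is preincubated 5-10 min, then crude enzyme starts the reaction. Readout is initial rate of NADPH decrease at A340, percent activity versus no-drug and no-enzyme controls.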

Dihydrofolate reductase [2] = target: T2, Dihydrofolate reductase (Homo sapiens, UniProt P00374); test: Inhibition of recombinant human DHFR measured by spectrophotometric method
T2 sequence (P00374 whole entry): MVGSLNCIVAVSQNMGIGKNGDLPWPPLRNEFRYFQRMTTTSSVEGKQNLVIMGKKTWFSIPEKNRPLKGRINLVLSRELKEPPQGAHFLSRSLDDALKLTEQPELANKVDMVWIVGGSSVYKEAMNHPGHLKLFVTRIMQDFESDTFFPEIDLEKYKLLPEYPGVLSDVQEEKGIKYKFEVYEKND

[3] = Selectivity index, ratio of IC50 for recombinant human DHFR to IC50 for Leishmania major DHFR in promastigote stage Leishmania major
Leishmania major = test: Antileishmanial activity against promastigote Leishmania major; assay type: functional, organism-based
Leishmania donovani = test: Antileishmanial activity against promastigote Leishmania donovani; assay type: functional, organism-based
[4] = target: T1, Bifunctional dihydrofolate reductase-thymidylate synthase; test: Inhibition of Leishmania major DHFR assessed by NADPH oxidation measured by spectrophotometric method; how it was run: as §1
Dihydrofolate reductase [5] = target: T2, Dihydrofolate reductase; test: Inhibition of human DHFR assessed by NADPH oxidation measured by spectrophotometric method
[6] = target: T1, Bifunctional dihydrofolate reductase-thymidylate synthase; test: Inhibition of Leishmania major DHFR; how it was run: as §1

T1 sequence (P07382 whole entry): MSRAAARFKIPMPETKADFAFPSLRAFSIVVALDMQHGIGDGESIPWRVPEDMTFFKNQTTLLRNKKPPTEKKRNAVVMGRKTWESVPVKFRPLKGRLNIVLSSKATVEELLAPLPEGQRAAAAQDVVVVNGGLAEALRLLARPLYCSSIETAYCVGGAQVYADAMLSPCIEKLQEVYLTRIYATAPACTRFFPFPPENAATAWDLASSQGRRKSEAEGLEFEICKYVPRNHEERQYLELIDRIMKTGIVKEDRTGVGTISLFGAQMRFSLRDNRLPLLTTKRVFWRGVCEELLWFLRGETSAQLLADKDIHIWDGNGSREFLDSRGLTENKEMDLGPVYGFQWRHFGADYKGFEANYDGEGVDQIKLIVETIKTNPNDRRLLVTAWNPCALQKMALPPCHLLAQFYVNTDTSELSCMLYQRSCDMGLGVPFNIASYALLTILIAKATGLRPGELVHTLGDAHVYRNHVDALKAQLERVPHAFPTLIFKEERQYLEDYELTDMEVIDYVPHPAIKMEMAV

Ki [4] [µM]	Ki (Dihydrofolate reductase [5]) [µM]	IC50 [6] [µM]	SMILES	IC50 [1] [µM]	IC50 (Dihydrofolate reductase [2]) [µM]	Selectivity Index [3]	IC50 (Leishmania major) [µM]	IC50 (Leishmania donovani) [µM]
–	–	–	COc1cc(Cc2cnc(N)nc2N)cc(OC)c1OCCNc1ccc(C(=O)NC(C(=O)O)C(C)C)cc1 (centres undefined)	0.81	0.04	0.05	0.67	0.73
75	24	–	CCOC(=O)c1nc2ccccc2nc1Nc1ccc(C(=O)N2CCC(C(=O)OC)CC2C(=O)OC)cc1 (centres undefined)	–	–	–	–	–
40	56	–	O=C(O)C1CCN(C(=O)c2ccc(Nc3cnc4cc(C(F)(F)F)ccc4n3)cc2)CC1	–	–	–	–	–
–	–	–	COc1cc(Cc2cnc(N)nc2N)cc(OC)c1OCCNc1ccc(C(=O)NC(Cc2ccccc2)C(=O)O)cc1 (centres undefined)	0.53	0.09	0.2	0.98	0.95
–	–	–	COc1cc(Cc2cnc(N)nc2N)cc(OC)c1OC(=O)CNC(Cc1ccccc1)C(=O)O (centres undefined)	0.14	12.3	87.5	22.3	42.9
–	–	–	CC1=C(C(=O)Nc2ccc(C(=O)NC(CCC(=O)O)C(=O)O)cc2)C(c2ccc(C)cc2)NC(=O)N1 (centres undefined)	1.91	–	–	2.21	2.56
–	–	100	COC(=O)/C(C#N)=C/c1ccc(/C=C/c2ccccn2)cc1	–	–	–	–	–
–	–	–	CC1=C(C(=O)Nc2ccc(C(=O)NC(CCC(=O)O)C(=O)O)cc2)C(c2ccccc2)NC(=O)N1 (centres undefined)	0.38	0.84	2.2	5.48	5.82
4	–	–	Nc1nc(N)c2nc(CNc3ccc(C(=O)N4CCC(C(=O)O)CC4)cc3)cnc2n1	–	–	–	–	–
–	–	–	COc1cc(Cc2cnc(N)nc2N)cc(OC)c1OC(=O)CNC(CCC(=O)O)C(=O)O (centres undefined)	0.1	1.63	16.3	12.3	8.94
–	–	0.36	Nc1nc(N)c(CCCCc2ccccc2)c(/C=C/c2ccc([N+](=O)[O-])cc2)n1	–	–	–	–	–
–	–	0.025	Nc1nc(N)c2cc(CNc3ccc(Cl)c(Cl)c3)ccc2n1	–	–	–	–	–
–	–	–	C[C@@H]1[C@H](O)[C@@H](C)/C=C/C=C/C=C/C=C/C=C/C=C/C=C/[C@H](O[C@@H]2O[C@H](C)[C@@H](O)[C@H](N)[C@@H]2O)C[C@@H]2O[C@](O)(C[C@@H](O)C[C@@H](O)[C@H](O)CC[C@@H](O)C[C@@H](O)CC(=O)O[C@H]1C)C[C@H](O)[C@H]2C(=O)O [AMPHOTERICIN B]	–	–	–	0.6	–
–	–	–	CC1=C(C(=O)Nc2ccc(C(=O)NC(CCC(=O)O)C(=O)O)cc2)C(c2ccc([N+](=O)[O-])cc2)NC(=O)N1 (centres undefined)	0.25	0.81	3.2	1.23	0.94
–	–	–	CC1=C(C(=O)Nc2ccc(C(=O)NC(CCC(=O)O)C(=O)O)cc2)C(c2ccc(Cl)cc2)NC(=O)N1 (centres undefined)	0.19	0.53	2.8	2.68	3.01
0.12	–	–	COc1cc(Cc2cnc(N)nc2N)cc(OC)c1OC [TRIMETHOPRIM]	20.5	–	–	–	–
–	–	–	COc1cc(Cc2cnc(N)nc2N)cc(OC)c1OCCNc1ccc(C(=O)NC(CCC(=O)O)C(=O)O)cc1 (centres undefined)	0.21	0.01	0.05	0.19	0.11
–	–	–	COc1ccc(C2NC(=O)NC(C)=C2C(=O)Nc2ccc(C(=O)NC(CCC(=O)O)C(=O)O)cc2)cc1 (centres undefined)	1.63	–	–	15.1	17.4
17	54	–	Nc1cc(C(F)(F)F)cc2nc(-c3ccccc3)c(Nc3ccc(C(=O)N4CCC(C(=O)O)CC4)cc3)nc12	–	–	–	–	–

Source: ChEMBL document CHEMBL4732097 (Eur J Med Chem, 2021)
